This is an account of results in ChEMBL document CHEMBL1131409, “Human telomerase inhibition by regioisomeric disubstituted amidoanthracene-9,10-diones” (J Med Chem, 1998).

Test [1] has as its system A2780. Nature of the test: In vitro cytotoxicity against A2780 ovarian cells using the sulforhodamine B(SRB) assay. The class given is functional, cell-based. The note with it: Homo sapiens. The gist of the method:
(§1)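 SRB growth assay. 3000–6000 cells were seeded and attached overnight. Agents were dissolved at 500 μM in water and added in quadruplicate at final 0.05, 0.25, 1, 5 and 25 μM. After 96 h, cells were fixed with cold 10% TCA and stained with 0.4% SRB. A540 was expressed as percent of untreated control and the 50% growth-inhibitory concentration was derived.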

Test [2] relates to CH1. The test is described as follows: In vitro cytotoxicity against CH1 ovarian cells using the sulforhodamine B(SRB) assay. Type of test: functional, cell-based. The note with it: Homo sapiens. The gist of the method:
as §1

The subject of test [3] is SK-OV-3. Nature of the test: In vitro cytotoxicity against SKOV-3 ovarian cells using the sulforhodamine B(SRB) assay. The note with it: Homo sapiens. The class given is functional, cell-based. Summed up:
as §1

In test [4] the target is Telomerase reverse transcriptase (Homo sapiens, UniProt O14746). Nature of the test: Inhibitory activity of telomerase was measured using the TRAP assay. Summed up:
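Cell-free modified TRAP with extracts from exponentially growing A2780 ovarian carcinoma cells. 0.04 μg protein was incubated with TS primer, dNTPs (50 μM each) and [α-32P]dCTP in TRAP buffer (pH 8.3, 68 mM KCl) ± agent, up to 50 μM final, for 20 min at 25 °C. Then 80 °C for 5 min, CX primer plus Taq, 31 PCR cycles. Products read by gel phosphorimaging/autoradiography or filter scintillation counting. IC50 taken as 50% inhibition relative to controls.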

A value given as a limit tells only on which side of the number the result lay.

Sequence of Telomerase reverse transcriptase (O14746 whole entry): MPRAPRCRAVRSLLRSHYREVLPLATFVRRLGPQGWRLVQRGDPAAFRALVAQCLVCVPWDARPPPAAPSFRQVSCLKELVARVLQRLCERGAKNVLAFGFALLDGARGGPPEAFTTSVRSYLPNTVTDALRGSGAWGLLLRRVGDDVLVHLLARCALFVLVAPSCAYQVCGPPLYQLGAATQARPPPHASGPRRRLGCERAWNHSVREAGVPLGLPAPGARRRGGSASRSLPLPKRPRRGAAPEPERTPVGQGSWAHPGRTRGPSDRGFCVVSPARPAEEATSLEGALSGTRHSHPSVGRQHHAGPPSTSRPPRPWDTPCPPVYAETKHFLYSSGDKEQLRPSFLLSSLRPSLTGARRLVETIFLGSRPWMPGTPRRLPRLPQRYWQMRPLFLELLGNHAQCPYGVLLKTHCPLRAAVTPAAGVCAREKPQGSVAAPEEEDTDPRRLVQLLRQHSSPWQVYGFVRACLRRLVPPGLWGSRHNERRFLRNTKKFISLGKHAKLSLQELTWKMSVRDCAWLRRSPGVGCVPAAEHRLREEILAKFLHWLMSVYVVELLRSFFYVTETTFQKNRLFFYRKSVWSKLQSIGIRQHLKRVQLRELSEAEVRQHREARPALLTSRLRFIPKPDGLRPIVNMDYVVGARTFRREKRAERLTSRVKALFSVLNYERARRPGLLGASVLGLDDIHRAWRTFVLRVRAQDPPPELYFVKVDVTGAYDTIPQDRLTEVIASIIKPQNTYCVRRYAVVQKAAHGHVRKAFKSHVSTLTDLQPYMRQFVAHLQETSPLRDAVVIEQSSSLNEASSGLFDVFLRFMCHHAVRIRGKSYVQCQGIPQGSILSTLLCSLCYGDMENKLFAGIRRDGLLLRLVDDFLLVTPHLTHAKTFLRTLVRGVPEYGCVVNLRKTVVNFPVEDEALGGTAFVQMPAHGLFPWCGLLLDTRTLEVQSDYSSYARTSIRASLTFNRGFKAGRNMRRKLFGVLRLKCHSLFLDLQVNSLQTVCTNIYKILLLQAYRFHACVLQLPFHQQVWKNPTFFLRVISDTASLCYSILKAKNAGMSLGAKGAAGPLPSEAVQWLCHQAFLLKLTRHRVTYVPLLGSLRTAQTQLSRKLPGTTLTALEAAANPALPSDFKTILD

Consider `CCN(CC)CCC(=O)Nc1cccc2c1C(=O)c1c(NC(=O)CCN(CC)CC)cccc1C2=O`, for which the IC50 is 0.64 µM in test [1], 5.3 µM in test [2], 5.2 µM in test [3] and 4.2 µM in test [4].
As to `O=C(CCN1CCOCC1)Nc1cccc2c1C(=O)c1c(NC(=O)CCN3CCOCC3)cccc1C2=O`, the 50% inhibitory concentration (IC50) in test [1] was greater than 25 µM; in test [2], 21.5 µM; in test [3], greater than 25 µM; in test [4], greater than 50 µM.
For `CCN(CC)CCC(=O)Nc1ccc(NC(=O)CCN(CC)CC)c2c1C(=O)c1ccccc1C2=O`, the IC50 was 0.2 µM in test [1], 0.26 µM in test [2] and 1.4 µM in test [3].
Consider `CN(C)CCC(=O)Nc1ccc2c(c1)C(=O)c1cc(NC(=O)CCN(C)C)ccc1C2=O`, for which the half-maximal inhibitory concentration (IC50) stood at 2.1 µM in test [1], 4.4 µM in test [2], 4.15 µM in test [3] and 4.7 µM in test [4].
The matching figures for `C[N+]1(CCC(=O)Nc2cccc3c2C(=O)c2c(NC(=O)CC[N+]4(C)CCOCC4)cccc2C3=O)CCOCC1`: 0.51 µM, 0.58 µM, 2.6 µM and 10 µM.
In the same order, the values of `O=C(CCN1CCCCC1)Nc1cccc2c1C(=O)c1cccc(NC(=O)CCN3CCCCC3)c1C2=O` are 0.435 µM, 0.42 µM, 0.82 µM and 2.3 µM.
In the same order, the values of `C[N+]1(CCC(=O)Nc2cccc3c2C(=O)c2cccc(NC(=O)CC[N+]4(C)CCOCC4)c2C3=O)CCOCC1` are 1.9 µM, 1.8 µM, 2.9 µM and 13.2 µM.
On to `C[N+](C)(C)CCC(=O)Nc1ccc(NC(=O)CC[N+](C)(C)C)c2c1C(=O)c1ccccc1C2=O`, for which the IC50 in test [4] was found to be 7 µM.
With `CCN(CC)CCC(=O)Nc1ccc2c(c1)C(=O)c1ccc(NC(=O)CCN(CC)CC)cc1C2=O`, the IC50 in test [1] was determined as 2.35 µM; in test [2], 3.15 µM; in test [3], 3.15 µM; in test [4], 3.5 µM.
Turning to `CC[N+](C)(CC)CCC(=O)Nc1ccc2c(c1)C(=O)c1cc(NC(=O)CC[N+](C)(CC)CC)ccc1C2=O`, the IC50 in test [1] was 0.33 µM; in test [2] it was 1.13 µM; in test [3], 2 µM; in test [4] it was greater than 20 µM.
Take `C[N+](C)(C)CCC(=O)Nc1cccc2c1C(=O)c1c(NC(=O)CC[N+](C)(C)C)cccc1C2=O`: the IC50 in test [1] came to 0.53 µM; in test [2], 1.4 µM; in test [3], 2.2 µM; in test [4] it was 4.4 µM.
In the same order, the values of `C[N+]1(CCC(=O)Nc2cccc3c2C(=O)c2cccc(NC(=O)CC[N+]4(C)CCCCC4)c2C3=O)CCCCC1` are 2 µM, 2.1 µM, 8.3 µM and 8.6 µM.
As for `CCN(CC)CCC(=O)Nc1ccc2c(c1)C(=O)c1cc(NC(=O)CCN(CC)CC)ccc1C2=O`, the IC50 in test [1] was determined as 2.1 µM; in test [2], 4.6 µM; in test [3] it was 7.2 µM; in test [4], 4.3 µM.
The matching figures for `C[N+]1(CCC(=O)Nc2cccc3c2C(=O)c2c(NC(=O)CC[N+]4(C)CCCCC4)cccc2C3=O)CCCCC1`: 0.52 µM, 1.12 µM, 4.6 µM and 7.8 µM.
As for `CN(C)CCC(=O)Nc1cccc2c1C(=O)c1cccc(NC(=O)CCN(C)C)c1C2=O`, the IC50 is 0.35 µM in test [1], 0.37 µM in test [2], 0.62 µM in test [3] and 1.3 µM in test [4].
In the same order, the values of `C[N+]1(CCC(=O)Nc2ccc3c(c2)C(=O)c2cc(NC(=O)CC[N+]4(C)CCOCC4)ccc2C3=O)CCOCC1` are 0.52 µM, 1.1 µM, 2.95 µM and 16.5 µM.
In the same order, the values of `CC[N+](C)(CC)CCC(=O)Nc1cccc2c1C(=O)c1cccc(NC(=O)CC[N+](C)(CC)CC)c1C2=O` are 1.9 µM, 2.05 µM, 10 µM and 16.8 µM.
The matching figures for `C[N+]1(CCC(=O)Nc2ccc3c(c2)C(=O)c2cc(NC(=O)CC[N+]4(C)CCCC4)ccc2C3=O)CCCC1`: 0.48 µM, 1.6 µM, 4.7 µM and 16 µM.
Take `O=C(CCN1CCOCC1)Nc1ccc2c(c1)C(=O)c1cc(NC(=O)CCN3CCOCC3)ccc1C2=O`: the IC50 is 5.3 µM in test [1], 7.5 µM in test [2], greater than 100 µM in test [3] and greater than 50 µM in test [4].
In the same order, the values of `O=C(CCN1CCCC1)Nc1ccc2c(c1)C(=O)c1ccc(NC(=O)CCN3CCCC3)cc1C2=O` are 39 µM, 49 µM, 38 µM and 1.8 µM.
Regarding `C[N+](C)(C)CCC(=O)Nc1cccc2c1C(=O)c1cccc(NC(=O)CC[N+](C)(C)C)c1C2=O`, the IC50 in test [1] was determined as 1.7 µM; in test [2], 1.75 µM; in test [3], 5.8 µM; in test [4] it was 13.2 µM.
In the same order, the values of `CCN(CC)CCC(=O)Nc1cccc2c1C(=O)c1cccc(NC(=O)CCN(CC)CC)c1C2=O` are 0.32 µM, 0.32 µM, 0.62 µM and 2.7 µM.
In test [4], `CN(C)CCC(=O)Nc1ccc2c(c1)C(=O)c1ccc(NC(=O)CCN(C)C)cc1C2=O` came in with an IC50 of 4.1 µM.
On to `C[N+]1(CCC(=O)Nc2ccc(NC(=O)CC[N+]3(C)CCCC3)c3c2C(=O)c2ccccc2C3=O)CCCC1`, for which the IC50 in test [1] is 1.5 µM; in test [2], 4.5 µM; in test [3], 37 µM; in test [4], 5 µM.
The matching figures for `O=C(CCN1CCOCC1)Nc1cccc2c1C(=O)c1cccc(NC(=O)CCN3CCOCC3)c1C2=O`: greater than 25 µM, greater than 25 µM, greater than 25 µM and greater than 50 µM.
The matching figures for `CN(C)CCC(=O)Nc1cccc2c1C(=O)c1c(NC(=O)CCN(C)C)cccc1C2=O`: 0.33 µM, 1.35 µM, 1.65 µM and 6.4 µM.
In the case of `O=C(CCN1CCCC1)Nc1cccc2c1C(=O)c1cccc(NC(=O)CCN3CCCC3)c1C2=O`, the values for the half-maximal inhibitory concentration (IC50) in test [1], in test [2] and in test [3] were 0.32 µM, 0.36 µM and 0.53 µM, respectively.
Take `O=C(CCN1CCCCC1)Nc1cccc2c1C(=O)c1c(NC(=O)CCN3CCCCC3)cccc1C2=O`: the IC50 in test [1] was 0.54 µM; in test [2], 1.95 µM; in test [3], 2.35 µM; in test [4], 3.7 µM.
Regarding `CC[N+](C)(CC)CCC(=O)Nc1ccc2c(c1)C(=O)c1ccc(NC(=O)CC[N+](C)(CC)CC)cc1C2=O`, the IC50 in test [1] was determined as 2.1 µM; in test [2], 1.9 µM; in test [3], 6.4 µM.
Turning to `O=C(CCN1CCCC1)Nc1ccc(NC(=O)CCN2CCCC2)c2c1C(=O)c1ccccc1C2=O`, the concentration for half-maximal inhibition (IC50) worked out at 0.0025 µM in test [1], 0.019 µM in test [2] and 0.39 µM in test [3].
On to `C[N+]1(CCC(=O)Nc2ccc3c(c2)C(=O)c2ccc(NC(=O)CC[N+]4(C)CCCC4)cc2C3=O)CCCC1`, for which the concentration for half-maximal inhibition (IC50) is 0.56 µM in test [1], 1.35 µM in test [2] and 2 µM in test [3].
Consider `CC[N+](C)(CC)CCC(=O)Nc1ccc(NC(=O)CC[N+](C)(CC)CC)c2c1C(=O)c1ccccc1C2=O`, for which the 50% inhibitory concentration (IC50) in test [1] is 4.25 µM; in test [2], 6.3 µM; in test [3], greater than 25 µM; in test [4], 3.1 µM.
In the same order, the values of `C[N+]1(CCC(=O)Nc2cccc3c2C(=O)c2c(NC(=O)CC[N+]4(C)CCCC4)cccc2C3=O)CCCC1` are 0.6 µM, 1.68 µM, 5 µM and 8.2 µM.
In the same order, the values of `C[N+]1(CCC(=O)Nc2ccc3c(c2)C(=O)c2cc(NC(=O)CC[N+]4(C)CCCCC4)ccc2C3=O)CCCCC1` are 0.18 µM, 1.05 µM, 2.2 µM and 7.8 µM.
As for `C[N+](C)(C)CCC(=O)Nc1ccc2c(c1)C(=O)c1cc(NC(=O)CC[N+](C)(C)C)ccc1C2=O`, the IC50 is 0.44 µM in test [1], 1.3 µM in test [2], 4 µM in test [3] and 14.5 µM in test [4].
Take `O=C(CCN1CCCC1)Nc1cccc2c1C(=O)c1c(NC(=O)CCN3CCCC3)cccc1C2=O`: the values for the concentration for half-maximal inhibition (IC50) in test [1], in test [2] and in test [3] were 0.295 µM, 1.28 µM and 1.2 µM, respectively.
`O=C(CCN1CCCC1)Nc1ccc2c(c1)C(=O)c1cc(NC(=O)CCN3CCCC3)ccc1C2=O`: the IC50 in test [1] amounted to 1.2 µM; in test [2], 1.8 µM; in test [3], 2.3 µM; in test [4] it was 2 µM.
Take `CC[N+](C)(CC)CCC(=O)Nc1cccc2c1C(=O)c1c(NC(=O)CC[N+](C)(CC)CC)cccc1C2=O`: the IC50 in test [1] is 0.55 µM; in test [2], 1.65 µM; in test [3], 4.6 µM; in test [4], 7.5 µM.
In the case of `O=C(CCN1CCOCC1)Nc1ccc2c(c1)C(=O)c1ccc(NC(=O)CCN3CCOCC3)cc1C2=O`, the IC50 is greater than 25 µM in test [1], 14 µM in test [2] and greater than 25 µM in test [3].
In the case of `C[N+]1(CCC(=O)Nc2cccc3c2C(=O)c2cccc(NC(=O)CC[N+]4(C)CCCC4)c2C3=O)CCCC1`, the half-inhibitory concentration (IC50) in test [1] turned out to be 2.2 µM; in test [2] it was 2.25 µM; in test [3], 10 µM; in test [4], 8.8 µM.

The term IC50 denotes the midpoint of a concentration-inhibition curve. Low readings indicate greater potency in that assay, high ones weaker potency in that assay.
